KCNK3 inh: human KCNK3 channel inhibition, primary screen. O14649. CHO-KCNK3 thallium flux, FluxOR fluorescence; hits give low values. B-score at 10 µM. 340,000 compounds, 0.84% hits;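 active = B-score under library mean minus 4 SD, starting fluorescence ratio at most library mean plus 5 SD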;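 also: more negative B-score means stronger inhibition of thallium flux through KCNK3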
Kir21 block: inhibitors of mouse Kir2.1 inward-rectifier potassium channel; B-score at 10 µM; 310,000 compounds, 0.85% hits; HEK293-Kir2.1, FluxOR thallium flux fluorescence; hits give low values;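 active = fluorescence ratio B-score at or below minus 3 SD of library scores, with starting-brightness B-score within 2 SD, cut at about -4.2 in these data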;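 also: channel flux triggered by added potassium and thallium sulfate stimulus; B-score of peak minus minimum fluorescence over baseline after thallium stimulus; more negative B-score means stronger Kir2.1 block with less thallium influx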
KCNK9 block: human KCNK9 channel inhibition | B-score at 10 µM | 310,000 compounds, 1.2% hits | HEK293 KCNK9, FluxOR thallium flux fluorescence; hits give low values;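 active = ratio B-score over 3 SD below the library mean, with starting fluorescence within 5 SD of its mean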;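 also: negative B-score means less thallium flux so channel inhibition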
hERG rescue: compounds protecting human hERG from proarrhythmic drug block. 310,000 compounds, 0.51% hits. activation (rescue from dofetilide block), less the hit threshold, % at 10 µM. Q12809. CHO-hERG, FluxOR thallium flux, dofetilide IC70 present. AID 1511;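 active = activation above the mean of controls blocked by dofetilide plus 5 SD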;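 also: thallium influx through hERG after potassium depolarization seen as dye fluorescence rise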
KCNQ1 pot: potentiators or activators of human KCNQ1 potassium channel | P51787 | B-score at 10 µM | CHO-K1 KCNQ1, thallium flux FluxOR fluorescence; hits give high values | 310,000 compounds, 0.35% hits;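 active = fluorescence ratio B-score, a plate-corrected score, at least three library SD, with initial intensity B-score within 5 SD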
Target sequence (P51787 whole entry, looked up): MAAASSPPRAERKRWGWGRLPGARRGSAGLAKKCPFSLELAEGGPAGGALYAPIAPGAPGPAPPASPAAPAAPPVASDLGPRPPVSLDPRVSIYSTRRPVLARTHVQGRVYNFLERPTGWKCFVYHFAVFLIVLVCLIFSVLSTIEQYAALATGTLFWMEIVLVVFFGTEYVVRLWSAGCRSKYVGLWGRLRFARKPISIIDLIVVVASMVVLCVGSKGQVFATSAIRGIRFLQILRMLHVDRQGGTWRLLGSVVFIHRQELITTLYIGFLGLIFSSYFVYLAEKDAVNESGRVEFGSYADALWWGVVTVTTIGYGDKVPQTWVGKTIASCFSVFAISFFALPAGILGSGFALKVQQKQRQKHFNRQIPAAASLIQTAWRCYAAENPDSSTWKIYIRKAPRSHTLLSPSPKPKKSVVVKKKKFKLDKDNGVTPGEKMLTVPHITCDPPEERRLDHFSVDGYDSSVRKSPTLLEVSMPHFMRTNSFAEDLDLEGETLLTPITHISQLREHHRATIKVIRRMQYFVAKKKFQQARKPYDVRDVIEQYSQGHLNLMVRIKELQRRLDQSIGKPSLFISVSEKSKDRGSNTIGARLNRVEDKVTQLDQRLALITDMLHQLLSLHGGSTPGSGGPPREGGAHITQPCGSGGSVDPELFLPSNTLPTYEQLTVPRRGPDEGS
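Assay system: CHO-K1 cells stably expressing KCNQ1; Medium: assay buffer with matched DMSO; Also added: K+/Tl+ depolarizing stimulus; Dosing: single dose; Timing: dye 90 min, compound 20 min, room temperature; Measured by: kinetic FluxOR thallium fluorescence, 10-s 1-Hz baseline, 110-s post-stimulus read; Read-out: peak-minus-minimum fluorescence over initial fluorescence, negative-control normalized, B-scored.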
KCNQ1 block: inhibitors of human KCNQ1 potassium channel | P51787 | CHO-K1 KCNQ1, FluxOR thallium flux fluorescence; hits give high values | B-score at 10 µM | 310,000 compounds, 1.3% hits;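 active = compounds whose thallium flux B-score, printed positive for inhibition, exceeds three library SD while starting fluorescence stays within three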;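 also: channel opened by potassium depolarization with thallium stimulus after 20 min compound exposure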
Hits are given with their value; i = inactive; nt = no result given. A selection: hits, their analogues and other compounds. The true share with any hit is near 3.8%.

SMILES	KCNK3 inh	Kir21 block	KCNK9 block	hERG rescue	KCNQ1 pot	KCNQ1 block
Cc1nc2sccn2c1-c1nc(-c2cc3ccccc3o2)cs1	i	i	-7.1	i	i	i
CCN1CCN(S(=O)(=O)c2ccc(Cl)c(C(=O)Oc3ccc(CC(=O)OC)cc3)c2)CC1	i	nt	nt	nt	nt	nt
O=C(NC(=S)Nc1ccccc1Cl)c1ccco1	i	i	i	12	14	i
CCCC(=O)Nc1c2c(nc3ccccc13)N(c1ccccc1)CC2	-9.28	i	i	i	i	i
Cc1ccc(NC2CCCN(C(=O)c3ccccc3-c3ncc[nH]3)C2)cc1C (stereo not given)	i	i	i	i	i	i
CC(C)Cn1c(N)c(C(=O)COC(=O)c2c(O)c(Cl)cc(Cl)c2Cl)c(=O)n(C)c1=O	-10	nt	nt	nt	nt	nt
COc1ccc(C(=O)NC(=S)N(C)C2CCCCC2)cc1	i	i	i	i	i	i
O=C(NCCc1ccc(Cl)cc1)C1CCC(CNc2nc(=S)[nH]c3ccccc23)CC1 (stereo not given)	i	i	i	i	i	i
CCN(CC)c1ccc(CNc2nc3ccccc3n2CCN2CCCCC2)cc1	i	i	i	i	i	7
CCCCn1c(=O)[nH]c(=O)c2c1nc(CN(C)Cc1cccc(OC)c1OC)n2CCC	i	i	i	i	i	i
CNc1nc(SC)nc2ccccc12	i	i	i	6.6	i	i
COc1ccc(CCCc2nnc(SCC(=O)N/N=C\c3ccc(O)c(OC)c3)o2)cc1C	i	i	i	i	i	i
CC(=O)Nc1ccc(-n2c(C)nc(=O)c(-c3ccccc3)c2C)cc1	i	i	i	4.7	i	i
Cc1ccc(C)c(OCC(O)CN2CCC(Cc3ccccc3)CC2)c1 (stereo not given)	i	-6.4	i	i	i	i
CCCCCCOc1ccc(/C(C)=N/NC2=NCCN2)cc1[N+](=O)[O-]	i	i	i	i	i	i
O=C(CSc1nccn1-c1ccc(Cl)cc1)N1CCCc2ccccc21	i	-9.3	i	i	i	i
COc1cc(OC)c(NS(=O)(=O)c2cc(Br)cnc2N)cc1Cl	i	-5.8	i	i	i	i
CCc1cccc(CC)c1-n1c(SCC(=O)N2CCCc3ccccc32)nc(O)cc1=O	i	nt	nt	nt	nt	nt
COc1ccc(NC(=O)CN(C)C(=O)CN2C(=O)C3CCCCC3C2=O)cc1 (stereo not given)	i	i	i	i	i	i
CCN(CC)CCCNC(=O)C1c2ccccc2Oc2ccccc21	i	i	i	i	i	i
CCCCN(CCCC)c1nc2ccccc2nc1C(C#N)C(=O)NCCCOC (stereo not given)	i	i	i	i	i	15
OC1COC(c2ccccc2)OC1C(O)C1OC(c2ccccc2)OCC1O (stereo not given)	i	nt	nt	nt	nt	nt
C#CCOCCOCCOCCNc1nc(N2CCN(C(=O)[C@H](CCCN=C(N)N)n3cc(C(N)[C@@H](C)CC)nn3)CC2)nc(N2CCN(C(=O)[C@H](CC(N)=O)n3cc([C@@H](N)CC(N)=O)nn3)CC2)n1 (stereo not given in full)	i	nt	nt	nt	nt	nt
CCN(C(=O)CCS(=O)(=O)c1ccc2c(c1)oc(=O)n2C)c1ccc(OC)cc1	i	i	i	i	i	i
O=C(/C=C/c1ccccc1F)c1cccc([N+](=O)[O-])c1	i	-5.5	i	i	i	i
SMILES	KCNK3 inh	Kir21 block	KCNK9 block	hERG rescue	KCNQ1 pot	KCNQ1 block
O=C(/C=C/c1ccccc1Br)c1ccc2c(c1)OCO2	i	i	i	i	i	i
Cc1cccc(NC(=S)NC(=O)c2ccc(Br)o2)c1C	i	i	i	46.5	i	i
C/C(Cl)=C\Cn1c(O)c(N=NC(N)=S)c2cc(Br)ccc21	i	i	i	26	19	i
CS(=O)(=O)Nc1ccccc1C(=O)NCCSc1ccccc1	i	i	i	i	i	i
O=C(NNC(=O)c1ccccc1O)c1ccc(NS(=O)(=O)c2ccc(F)c(F)c2)cc1	i	i	i	i	i	6
C/C(=N\NC(=S)NCc1ccccc1)c1ccco1	i	i	i	4.9	i	i
O=C1OC(=O)c2cc([N+](=O)[O-])ccc21	i	nt	nt	nt	nt	nt
CCC(OC(=O)CNS(=O)(=O)c1ccccc1)C(=O)c1ccccc1 (stereo not given)	i	i	i	i	i	i
O=C1CN(C(=O)COc2c(F)c(F)cc(F)c2F)c2ccccc2N1	i	i	i	i	i	i
COc1ccc(NC(=O)CN2CCN(c3ccccn3)CC2)cc1Cl	i	i	i	i	i	i
COc1cc(OC)c(OC)cc1CN1CCCC(C(=O)c2ccc3c(c2)OCO3)C1 (stereo not given)	i	i	i	i	i	i
Cc1ccc(C2C3=C(NCCN=C3c3ccccc3)C(=O)N2c2ccccc2)cc1 (stereo not given)	i	-8.8	i	i	i	i
CCNC(=S)N1CCn2cccc2C1c1ccc(F)cc1 (stereo not given)	i	i	-8	i	i	i
O=C(OCC(=O)N1CCC(Cc2ccccc2)CC1)c1cc(Cl)ccc1O	i	i	i	i	i	i
[O-]/[N+](=C\c1ccco1)c1ccc(Cl)cc1	i	i	i	i	i	i
COc1ccc(CCNC(=O)CSc2ccc3ccccc3c2)cc1OC	i	-6.9	i	i	i	i
COc1ccc(CN(C)CC(O)COc2ccc(C(=O)c3ccccc3)cc2)c(OC)c1OC (stereo not given)	i	-4.3	i	i	i	i
CC(=O)N1N=C(c2cccc(Cl)c2)OC1c1ccc(C(C)C)cc1 (stereo not given)	i	i	i	i	i	6
O=C1[C@H](Oc2ccccc2)[C@@H](c2ccccc2)N1c1ccncc1	i	nt	nt	nt	nt	nt
Cc1nc(SCC(=O)NCCc2ccc(Cl)cc2)nc(C)c1C	i	-4.96	i	i	i	i
COc1cc(OC)cc(C(=O)NNC(=O)C(CCC(N)=O)NS(=O)(=O)c2ccc(Cl)cc2)c1 (stereo not given)	i	nt	nt	nt	nt	nt
O=C(Nc1ccc(F)cc1)Nc1cccnc1	i	i	i	i	i	i
O=C(NC(=S)Nc1ccccc1N1CCCCC1)c1ccco1	i	i	i	14	i	i
CCN(C(=O)COC(=O)CCC1CCCC1)c1c(N)n(Cc2ccccc2)c(=O)[nH]c1=O	i	nt	nt	nt	nt	nt
O=[N+]([O-])c1ccc(NCCNS(=O)(=O)c2ccccc2)c(C(F)(F)F)c1	i	-5.8	i	i	i	i
SMILES	KCNK3 inh	Kir21 block	KCNK9 block	hERG rescue	KCNQ1 pot	KCNQ1 block
CC[C@]12c3[nH]c4ccccc4c3CCN1C(=O)C(CC(=O)NCCC1=CCCCC1)C[C@@H]2C(=O)N1CCN(C(=O)c2ccco2)CC1 (stereo not given in full)	i	nt	nt	nt	nt	nt
COc1cccc(/C=C/C(=O)c2ccc(C)c([N+](=O)[O-])c2)c1	i	-5.8	i	i	i	i
COc1cc(C)c(Cl)cc1S(=O)(=O)N1CCCC1	i	i	i	i	i	i
COc1ccc(C(=O)CCc2ccccc2)c(O)c1	i	i	i	i	i	i
Cc1ccc(C)c2c1cc(C)c1nnc(SCC(=O)c3cccs3)n12	i	-7.5	i	i	i	i
O=C(Nc1cccc(-c2nc3ccccc3s2)c1)c1cc(-n2cnnc2)ccc1Cl	i	i	i	i	i	6
O=C1S/C(=C\c2ccc(O)c([N+](=O)[O-])c2)C(=O)N1c1ccccc1Cl	i	i	i	i	i	10
Cc1cc(NS(=O)(=O)c2ccc(Nc3nc(-c4sc(NC(=O)c5ccccc5)nc4C)cs3)cc2)no1	nt	-4.3	i	i	i	7

High-throughput results (PubChem)
